According to paper PMC3101112 (Cancer Management and Research, 2011):
Where “and” joins values, the source holds several entries; their conditions need not be identical. Equal entries are not always repeated. Where two headings read alike, the source gives them in different places.

Assays:
[1] = Plasma pharmacokinetics in patients with relapsed AML; format: in vivo, human
Outline: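 Relapsed AML patients got 50 mg test compound orally after an ~8 h fast, without the probe cocktail. Plasma was sampled over 48 h after a single dose and over 12 h after one week of once-daily dosing. Tmax, Cmax, AUC and oral clearance came from noncompartmental analysis.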

EPHA1 = EPHA1 (Homo sapiens, UniProt P21709); assay: Biochemical inhibition profile, EPHA1; settings: read-out: Biochemical Inhibition Profile IC50, EPHA1
FLT4 = FLT4 (Homo sapiens, UniProt P35916); assay: Biochemical inhibition profile, FLT4; settings: read-out: Biochemical Inhibition Profile IC50, FLT4
Chain of FLT4 (P35916 25-1363): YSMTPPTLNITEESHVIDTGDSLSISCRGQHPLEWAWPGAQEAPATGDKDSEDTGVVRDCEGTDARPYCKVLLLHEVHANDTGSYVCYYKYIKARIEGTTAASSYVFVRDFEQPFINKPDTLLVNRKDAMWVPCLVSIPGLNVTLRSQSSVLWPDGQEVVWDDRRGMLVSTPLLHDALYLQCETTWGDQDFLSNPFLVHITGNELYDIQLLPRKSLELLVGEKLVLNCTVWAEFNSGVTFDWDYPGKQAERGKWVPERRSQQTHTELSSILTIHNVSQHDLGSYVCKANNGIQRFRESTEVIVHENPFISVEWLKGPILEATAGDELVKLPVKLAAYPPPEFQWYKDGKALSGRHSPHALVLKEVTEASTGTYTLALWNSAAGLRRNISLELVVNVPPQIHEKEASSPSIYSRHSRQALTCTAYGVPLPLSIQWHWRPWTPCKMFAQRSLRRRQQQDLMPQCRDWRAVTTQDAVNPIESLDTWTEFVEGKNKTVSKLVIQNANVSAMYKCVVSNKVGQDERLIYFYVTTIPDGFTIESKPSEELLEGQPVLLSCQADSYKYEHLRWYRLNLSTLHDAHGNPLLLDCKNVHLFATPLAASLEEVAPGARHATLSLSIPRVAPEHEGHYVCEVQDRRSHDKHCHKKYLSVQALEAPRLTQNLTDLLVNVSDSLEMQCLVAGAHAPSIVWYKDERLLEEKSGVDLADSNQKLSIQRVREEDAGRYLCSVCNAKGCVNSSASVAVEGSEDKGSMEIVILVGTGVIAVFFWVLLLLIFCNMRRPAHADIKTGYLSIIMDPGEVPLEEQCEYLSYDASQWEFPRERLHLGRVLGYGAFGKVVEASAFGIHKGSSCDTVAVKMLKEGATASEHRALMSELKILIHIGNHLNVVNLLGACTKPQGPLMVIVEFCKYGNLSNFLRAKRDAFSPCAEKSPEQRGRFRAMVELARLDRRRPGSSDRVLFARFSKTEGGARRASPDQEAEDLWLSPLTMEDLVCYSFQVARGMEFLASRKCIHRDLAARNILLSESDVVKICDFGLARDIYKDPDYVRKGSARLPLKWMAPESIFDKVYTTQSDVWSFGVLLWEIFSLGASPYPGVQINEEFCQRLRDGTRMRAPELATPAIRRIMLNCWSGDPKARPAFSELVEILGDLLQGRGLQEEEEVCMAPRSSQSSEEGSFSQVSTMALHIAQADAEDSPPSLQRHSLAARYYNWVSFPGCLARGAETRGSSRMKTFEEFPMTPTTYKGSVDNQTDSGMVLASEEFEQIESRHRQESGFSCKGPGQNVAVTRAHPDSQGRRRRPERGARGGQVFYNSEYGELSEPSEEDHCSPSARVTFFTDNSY

EPHB4 [2] = target: T1, EPHB4 (Homo sapiens, UniProt P54760); settings: read-out: Biochemical Inhibition Profile IC50, EPHB4
T1 sequence (P54760 16-987): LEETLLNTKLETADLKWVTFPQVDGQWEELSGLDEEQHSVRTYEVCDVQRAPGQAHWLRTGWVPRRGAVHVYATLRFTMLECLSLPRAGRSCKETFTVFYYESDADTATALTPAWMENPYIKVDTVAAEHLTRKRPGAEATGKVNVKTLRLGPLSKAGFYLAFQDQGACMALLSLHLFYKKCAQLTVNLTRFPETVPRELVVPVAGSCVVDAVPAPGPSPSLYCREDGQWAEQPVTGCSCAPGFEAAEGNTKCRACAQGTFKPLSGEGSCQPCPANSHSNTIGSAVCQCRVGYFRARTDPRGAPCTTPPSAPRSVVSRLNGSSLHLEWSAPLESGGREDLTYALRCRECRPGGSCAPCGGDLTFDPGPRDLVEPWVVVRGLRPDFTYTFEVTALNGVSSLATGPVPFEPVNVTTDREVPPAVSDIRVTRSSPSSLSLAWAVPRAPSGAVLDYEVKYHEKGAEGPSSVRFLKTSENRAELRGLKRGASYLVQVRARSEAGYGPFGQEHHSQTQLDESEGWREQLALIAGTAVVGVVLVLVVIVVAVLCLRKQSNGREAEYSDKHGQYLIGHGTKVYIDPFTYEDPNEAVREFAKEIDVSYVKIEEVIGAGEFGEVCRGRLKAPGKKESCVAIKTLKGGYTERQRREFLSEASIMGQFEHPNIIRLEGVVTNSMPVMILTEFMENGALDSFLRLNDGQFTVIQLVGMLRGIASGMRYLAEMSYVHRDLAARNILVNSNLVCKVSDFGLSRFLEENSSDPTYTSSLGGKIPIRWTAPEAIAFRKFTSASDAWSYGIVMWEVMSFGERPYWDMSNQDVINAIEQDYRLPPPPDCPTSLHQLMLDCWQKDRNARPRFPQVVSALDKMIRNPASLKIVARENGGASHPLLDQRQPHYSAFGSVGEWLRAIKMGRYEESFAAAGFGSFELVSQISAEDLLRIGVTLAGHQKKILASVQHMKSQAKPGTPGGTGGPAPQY

EPHA3 = EPHA3 (Homo sapiens, UniProt P29320); assay: Biochemical inhibition profile, EPHA3; settings: read-out: Biochemical Inhibition Profile IC50, EPHA3
Chain of EPHA3 (P29320 21-983): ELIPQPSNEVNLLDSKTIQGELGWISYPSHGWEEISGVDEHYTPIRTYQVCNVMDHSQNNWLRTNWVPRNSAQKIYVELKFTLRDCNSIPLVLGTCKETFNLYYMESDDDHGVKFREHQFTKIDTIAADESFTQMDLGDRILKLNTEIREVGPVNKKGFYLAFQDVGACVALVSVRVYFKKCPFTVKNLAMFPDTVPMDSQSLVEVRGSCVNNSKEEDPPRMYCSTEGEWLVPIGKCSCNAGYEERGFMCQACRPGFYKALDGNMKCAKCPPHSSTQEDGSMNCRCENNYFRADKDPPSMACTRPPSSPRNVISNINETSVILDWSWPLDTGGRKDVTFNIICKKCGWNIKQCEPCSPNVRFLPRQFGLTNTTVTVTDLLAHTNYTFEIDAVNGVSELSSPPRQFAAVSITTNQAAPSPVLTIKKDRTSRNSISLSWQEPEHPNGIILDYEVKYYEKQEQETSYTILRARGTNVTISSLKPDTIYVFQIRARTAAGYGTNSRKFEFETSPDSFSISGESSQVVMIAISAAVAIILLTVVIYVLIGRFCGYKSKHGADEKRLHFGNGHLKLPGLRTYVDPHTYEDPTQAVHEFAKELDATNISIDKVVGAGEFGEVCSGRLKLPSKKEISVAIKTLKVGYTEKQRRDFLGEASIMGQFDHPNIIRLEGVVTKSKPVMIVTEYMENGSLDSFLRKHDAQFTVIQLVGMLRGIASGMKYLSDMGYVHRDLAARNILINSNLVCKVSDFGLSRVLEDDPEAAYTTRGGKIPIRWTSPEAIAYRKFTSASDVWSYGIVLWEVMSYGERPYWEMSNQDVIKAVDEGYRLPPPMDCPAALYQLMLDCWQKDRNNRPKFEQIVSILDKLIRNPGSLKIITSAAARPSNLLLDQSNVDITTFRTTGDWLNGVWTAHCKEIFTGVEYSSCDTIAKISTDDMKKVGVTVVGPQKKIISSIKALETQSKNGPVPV

FLT3 = FLT3 (Homo sapiens, UniProt P36888); assay: Biochemical inhibition profile, FLT3; settings: read-out: Biochemical Inhibition Profile IC50, FLT3
Chain of FLT3 (P36888 27-993): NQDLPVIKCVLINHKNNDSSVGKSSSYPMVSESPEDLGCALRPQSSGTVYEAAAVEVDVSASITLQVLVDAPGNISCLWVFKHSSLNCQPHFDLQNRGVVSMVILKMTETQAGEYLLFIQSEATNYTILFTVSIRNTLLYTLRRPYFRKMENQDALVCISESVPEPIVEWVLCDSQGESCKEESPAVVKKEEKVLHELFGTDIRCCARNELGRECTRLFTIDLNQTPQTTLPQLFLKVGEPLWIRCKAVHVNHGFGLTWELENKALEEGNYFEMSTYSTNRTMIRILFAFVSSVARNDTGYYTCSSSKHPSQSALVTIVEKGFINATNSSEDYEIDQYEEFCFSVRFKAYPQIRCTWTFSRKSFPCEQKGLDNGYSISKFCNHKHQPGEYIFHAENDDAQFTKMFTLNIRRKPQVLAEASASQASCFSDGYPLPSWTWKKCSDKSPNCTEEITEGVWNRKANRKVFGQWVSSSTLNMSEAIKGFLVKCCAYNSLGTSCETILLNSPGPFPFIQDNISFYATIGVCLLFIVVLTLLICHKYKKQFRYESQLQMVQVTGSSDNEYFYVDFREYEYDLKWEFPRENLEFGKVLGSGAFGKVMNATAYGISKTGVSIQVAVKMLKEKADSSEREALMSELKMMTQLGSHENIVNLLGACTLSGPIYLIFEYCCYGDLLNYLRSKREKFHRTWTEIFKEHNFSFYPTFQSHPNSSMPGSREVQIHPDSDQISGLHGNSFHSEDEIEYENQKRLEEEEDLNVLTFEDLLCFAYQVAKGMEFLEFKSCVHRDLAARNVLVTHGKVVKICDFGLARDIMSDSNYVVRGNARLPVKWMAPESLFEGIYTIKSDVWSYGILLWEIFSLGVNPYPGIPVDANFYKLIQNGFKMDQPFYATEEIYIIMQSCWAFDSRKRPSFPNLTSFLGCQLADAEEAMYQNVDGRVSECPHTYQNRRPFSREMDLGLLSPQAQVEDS

EPHB2 = EPHB2 (Homo sapiens, UniProt P29323); assay: Biochemical inhibition profile, EPHB2; settings: read-out: Biochemical Inhibition Profile IC50, EPHB2
KDR = KDR (Homo sapiens, UniProt P35968); assay: Biochemical inhibition profile, KDR; settings: read-out: Biochemical Inhibition Profile IC50, KDR
Adverse events = format: in vivo, human
Outline: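 Five relapsed AML patients took test compound 50 mg/day as a once-daily oral capsule after an ~8 h fast, with breakfast at least 60 min later. A single-dose visit came first, then multidose treatment for four weeks (two weeks after amendment). Adverse events were graded by CTCAE v3.0. Dose-limiting toxicity definitions covered Grade ≥3 nonhematological events and Grade 3/4 QTc or blood-pressure changes.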

[3] = QTc assessment in patients with relapsed AML; format: in vivo, human; settings: after the single-dose administration, 48-hour follow-up
Outline: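 QTc was corrected by both Bazett and Fridericia formulas and compared with baseline across the 48 h after a single 50 mg oral dose. QTc was set against test-compound plasma concentration. Grade 3 was defined as >500 msec or a rise of >60 msec from baseline, confirmed by 12-lead ECG.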

EPHB4 [4] = target: T1, EPHB4; settings: read-out: Cell-Based Target Inhibition Assays IC50, pEphB4 Y590/Y596; HEK293-Clone 25; stable over-expression of EphB4
pERK T202Y204 in HUVEC = assay: Cell-based target inhibition assay, HUVEC, VEGF, pERK; set-up: species or system human; settings: read-out: Cell-Based Target Inhibition Assays IC50, pERK T202Y204, activator VEGF
[5] = also reversible lymphoid necrosis of Peyer's patches, skin depigmentation or whitening of the hair; cited from earlier work
[6] = AML patients, single and multiple oral doses 50 mg
[7] = Visit 0, single oral dose 50 mg, Max of N 5
[8] = Visit 0, single oral dose 50 mg, Min of N 5
[9] = Visit 0, single oral dose 50 mg, individual subjects (AML patients)
[10] = Visit 1, multiple oral doses 50 mg once daily, Max of N 5
[11] = Visit 1, multiple oral doses 50 mg once daily, Min of N 5
[12] = Visit 2, after multiple oral doses 50 mg, Max of N 2
[13] = Visit 2, after multiple oral doses 50 mg, Min of N 2
[14] = Maximum CTC grade 1, n = 5 patients, regardless of causality
[15] = Maximum CTC grade 2, n = 5 patients, regardless of causality
[16] = Maximum CTC grade 3, n = 5 patients, regardless of causality
[17] = Maximum CTC grade 4, n = 5 patients, regardless of causality

## Cc1cc(-c2ccn3c(-c4ccc(CC(=O)Nc5cccc(C(F)(F)F)c5)c(F)c4)cnc3c2)ccn1 [LY2457546]
[1]; AML patients, 50 mg/day orally
  Elimination within 24 hours: virtually no elimination
[1]; [6]
  Accumulation in plasma: Extensive accumulation
  Terminal elimination half-life: no terminal elimination half-life could be defined
[1]; [7]
  AUC0_24, Max: 41500 ng·h/mL
  AUClast, Max: 79200 ng·h/mL
  Clast, Max: 1354.06 ng/mL
  Cmax, Max: 2406.55 ng/mL
  Tlast, Max: 48 h
  Tmax, Max: 48 h
[1]; [8]
  AUC0_24, Min: 1850 ng·h/mL
  AUClast, Min: 1850 ng·h/mL
  Clast, Min: 78.459 ng/mL
  Cmax, Min: 105.113 ng/mL
  Tlast, Min: 24 h
  Tmax, Min: 2 h
[1]; [9]
  AUC0_24: 2520 ng·h/mL and 8930 ng·h/mL and 41500 ng·h/mL and 1850 ng·h/mL and 3420 ng·h/mL
  AUClast: 6030 ng·h/mL and 16100 ng·h/mL and 79200 ng·h/mL and 1850 ng·h/mL and 3420 ng·h/mL
  Clast: 154.876 ng/mL and 302.003 ng/mL and 1354.06 ng/mL and 105.113 ng/mL and 78.459 ng/mL
  Cmax: 154.876 ng/mL and 604.581 ng/mL and 2406.55 ng/mL and 105.113 ng/mL and 394.238 ng/mL
  Tlast: 48 h and 24 h
  Tmax: 48 h and 2 h and 4 h and 24 h
[1]; Visit 1, multiple oral doses 50 mg once daily, Max of N 3
  AUC0_24, Max: 69100 ng·h/mL
[1]; [10]
  AUClast, Max: 69200 ng·h/mL
  Clast, Max: 2830.537 ng/mL
  Cmax, Max: 3812.913 ng/mL
  Tlast, Max: 48 h
  Tmax, Max: 8 h
[1]; Visit 1, multiple oral doses 50 mg once daily, Min of N 3
  AUC0_24, Min: 2320 ng·h/mL
[1]; [11]
  AUClast, Min: 3610 ng·h/mL
  Clast, Min: 28.097 ng/mL
  Cmax, Min: 123.44 ng/mL
  Tlast, Min: 8 h
  Tmax, Min: 0 h
[1]; [12]
  AUC0_24, Max: 41500 ng·h/mL
  AUClast, Max: 93400 ng·h/mL
  Clast, Max: 2190.006 ng/mL
  Cmax, Max: 2190.006 ng/mL
  Tlast, Max: 48 h
  Tmax, Max: 48 h
[1]; [13]
  AUC0_24, Min: 18500 ng·h/mL
  AUClast, Min: 38400 ng·h/mL
  Clast, Min: 708.777 ng/mL
  Cmax, Min: 1087.972 ng/mL
  Tlast, Min: 48 h
  Tmax, Min: 0 h
EPHA1
  IC50: 616 nM
FLT4
  IC50: 1.56 nM
EPHB4 [2]
  IC50: 39.8 nM
EPHA3
  IC50: 99.8 nM
FLT3
  IC50: 5.1 nM
EPHB2
  IC50: 45.7 nM
KDR
  IC50: 28 nM
Adverse events; [14]
  Chapped lips, number of patients: 1
  Constipation, number of patients: 1
  Cough, number of patients: 1
  Diarrhea, number of patients: 2
  Epistaxis, number of patients: 1
  Facial swelling, number of patients: 1
  Fatigue, number of patients: 1
  Headache, number of patients: 3
  Hemangioma of liver, number of patients: 1
  Hematoma, number of patients: 1
  Hematuria, number of patients: 1
  Hemorrhoids, number of patients: 1
  Hepatomegaly, number of patients: 1
  Hyperhidrosis, number of patients: 1
  Hypokalemia, number of patients: 3
  Inguinal hernia, number of patients: 1
  Musculoskeletal pain, number of patients: 1
  Nausea, number of patients: 1
  Nephrolithiasis, number of patients: 1
  Oropharyngeal pain, number of patients: 1
  Osteoporosis, number of patients: 1
  Peripheral edema, number of patients: 1
  Petechiae, number of patients: 3
  Splenomegaly, number of patients: 1
  Ulcerative colitis, number of patients: 1
  Vertigo, number of patients: 1
Adverse events; [15]
  Anxiety, number of patients: 2
  Asthma, number of patients: 1
  Back pain, number of patients: 1
  Bladder spasm, number of patients: 1
  Constipation, number of patients: 1
  Epistaxis, number of patients: 2
  Gingival hyperplasia, number of patients: 1
  Hemorrhoids, number of patients: 1
  Hypertension, number of patients: 2
  Insomnia, number of patients: 1
  Keratoconjunctivitis sicca, number of patients: 1
  Stomatitis, number of patients: 1
  Urticaria, number of patients: 1
Adverse events; [16]
  Anal abscess, number of patients: 1
  Asthenia (muscle weakness), number of patients: 1
  Breast cellulitis, number of patients: 1
  Catheter-related infection, number of patients: 1
  Febrile neutropenia, number of patients: 2
  Fungal sepsis, number of patients: 1
  Hypotension, number of patients: 1
  Neutropenic sepsis, number of patients: 1
Adverse events; [17]
  Hemorrhage, number of patients: 1
  Hypophosphatemia, number of patients: 1
Adverse events; five patients, 50 mg/day orally
  Adverse events that were Grade 1 or 2: 81%
Adverse events; one patient (C) of five, 50 mg/day orally
  Dose-limiting toxicity: generalized muscle weakness (Grade 3)
[3]
  QTc prolongation after Bazet and Fridericia corrections: not present
EPHB4 [4]
  IC50: 9.1 nM
pERK T202Y204 in HUVEC
  IC50: 2.05 nM
[5]
  Toxicities in preclinical toxicology studies: reversible bone marrow toxicity, minimal liver inflammation, reversible physeal dysplasia
